Measured values pooled from the literature.
Lines come from different studies, so protocols differ.
Route: oral

Structure (SMILES) | species | medium | dose | notes | bioavailability
COCCOc1cc(CC2CCN(CCc3ccc4c(c3)C(=O)CCO4)CC2)ccc1Br.O=S(=O)(O)c1ccccc1 | male rat | plasma | 10 mg/kg | – | 7.3%
Cl.Clc1ccc2c(c1)nc(N1CCNCC1)n2Cc1ccccc1 | rat | plasma | 5 mg/kg | – | 42%
CNC(=O)c1cccc(-c2ccc(O[C@H]3O[C@H](CO)[C@@H](O)[C@H](O)[C@@H]3O)c(C)c2)c1 | male Sprague-Dawley rat | plasma | 10 mg/kg | single dose | 1.34%
C#Cc1cnc2nc(O)n(C(CC)CC)c2n1 | Sprague-Dawley rat | plasma | 1 mg/kg | – | > 90%
Oc1c(-c2cccnc2)cnn1-c1ccccn1 | rat | plasma | 30 mg/kg | – | 35%
N#C[C@]1(CO)O[C@@H](n2cnc3c(=O)[nH]c(N)nc32)C[C@@H]1O | male Sprague-Dawley rat | plasma | 1 mg/kg | – | ~70%
Cn1cc(-c2cc(N3CCCS3(=O)=O)ccc2Oc2ccc(F)cc2F)c2c(F)c[nH]c2c1=O | Sprague-Dawley rat | plasma | 3 mg/kg | – | 20 to 30%
N#Cc1ccc(Nc2nc(N)cc(Oc3c(F)cc(-c4ccc(C#N)cc4)cc3F)n2)cc1 | Sprague-Dawley rat | plasma | 5 mg/kg | – | 6.51%
CN1CCC(COc2cnc(-c3cccc(Cn4nc(-c5cccc(C#N)c5)ccc4=O)c3)nc2)CC1 | male Sprague-Dawley rat | plasma | 20 mg/kg | – | 56%
COCCOC(=O)C1=C(C)NC(C)=C(C(=O)OC(C)C)C1c1cccc([N+](=O)[O-])c1 (centres unmarked) | male Sprague-Dawley rat | plasma | 12 mg/kg | – | 21.9%
C=CC(=O)Nc1cc(Nc2nccc(Nc3cc(Cl)c(F)cc3C(C)(C)O)n2)c(OC)cc1N1CC[C@@H](N(C)C)C1 | Wistar rat | plasma | 3 mg/kg | – | 39.6%
Cc1cn(-c2cc(NC(=O)c3cccc(-c4ccc5nc(NC(=O)C6CC6)sc5n4)c3)cc(C(F)(F)F)c2)cn1 | rat | serum | 2 mg/kg | – | 4.7%
CCOC(=O)[C@@]12C[C@@H]1[C@@H](n1ccc3c(NC)nc(C#Cc4ccc(Cl)s4)nc31)[C@H](O)[C@@H]2O | male Sprague-Dawley rat | plasma | 5 mg/kg | – | 92%
N#Cc1ccc(-c2ccc(C[C@@H](C#N)NC(=O)[C@@H]3CCCCN3)cc2)cc1 | Sprague-Dawley rat | plasma | 3 mg/kg | – | 80%
Oc1c(-n2ccnn2)cnn1-c1cc(N2CCOCC2)ncn1 | rat | plasma | 30 mg/kg | – | 34%
Cc1cc(C(=O)O)nc(N2C[C@H]3C[C@@H](c4ccccc4C(F)(F)F)C[C@H]3C2)n1 | Sprague-Dawley rat | plasma | 12.7 µmol/kg | single dose | > 100%
COc1nc2[nH]c(C(F)(F)F)nc2nc1Nc1ccc(OC(F)(F)F)cc1F | Sprague-Dawley rat | serum | 5 mg/kg | – | 100%
